# Laboratory results from ChEMBL document CHEMBL4428090, “Modeling, Synthesis, and Biological Evaluation of Potential Retinoid X Receptor (RXR)-Selective Agonists: Analogues of 4-[1-(3,5,5,8,8-Pentamethyl-5,6,7,8-tetrahydro-2-naphthyl)ethynyl]benzoic Acid (Bexarotene) and 6-(Ethyl(5,5,8,8-tetrahydronaphthalen-2-yl)amino)nicotinic Acid (NEt-TMN)” (J Med Chem, 2016).
# Target: T1, Retinoid X receptor (Homo sapiens, UniProt P28702+P48443+P19793)
# T1 sequence (P28702 whole entry): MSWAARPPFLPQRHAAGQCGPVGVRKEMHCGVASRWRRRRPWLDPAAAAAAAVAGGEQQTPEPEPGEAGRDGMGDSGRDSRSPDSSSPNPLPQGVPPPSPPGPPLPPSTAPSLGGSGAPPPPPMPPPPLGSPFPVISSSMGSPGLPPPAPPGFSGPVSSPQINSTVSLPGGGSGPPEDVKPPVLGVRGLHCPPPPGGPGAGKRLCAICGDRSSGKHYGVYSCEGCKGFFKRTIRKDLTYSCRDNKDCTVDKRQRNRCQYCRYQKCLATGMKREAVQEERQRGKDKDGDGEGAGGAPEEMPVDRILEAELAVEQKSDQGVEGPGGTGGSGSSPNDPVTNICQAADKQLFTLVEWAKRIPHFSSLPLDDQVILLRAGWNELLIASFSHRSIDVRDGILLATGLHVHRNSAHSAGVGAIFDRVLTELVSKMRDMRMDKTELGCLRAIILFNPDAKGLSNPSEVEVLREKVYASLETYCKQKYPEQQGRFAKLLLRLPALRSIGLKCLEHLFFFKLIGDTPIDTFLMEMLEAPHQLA
# T1 sequence (P48443 whole entry): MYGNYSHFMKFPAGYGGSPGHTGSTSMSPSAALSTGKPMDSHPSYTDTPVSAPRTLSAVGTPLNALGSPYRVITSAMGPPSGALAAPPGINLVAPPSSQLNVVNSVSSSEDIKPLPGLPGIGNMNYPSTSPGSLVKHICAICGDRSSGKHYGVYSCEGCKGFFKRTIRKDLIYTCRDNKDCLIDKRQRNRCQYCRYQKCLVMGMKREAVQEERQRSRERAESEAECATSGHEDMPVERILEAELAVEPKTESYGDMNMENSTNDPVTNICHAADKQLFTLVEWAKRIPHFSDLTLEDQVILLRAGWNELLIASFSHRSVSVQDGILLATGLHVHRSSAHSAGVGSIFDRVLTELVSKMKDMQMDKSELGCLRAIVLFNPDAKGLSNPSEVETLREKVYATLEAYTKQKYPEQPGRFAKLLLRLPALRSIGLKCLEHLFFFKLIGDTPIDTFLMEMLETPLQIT
# T1 sequence (P19793 whole entry): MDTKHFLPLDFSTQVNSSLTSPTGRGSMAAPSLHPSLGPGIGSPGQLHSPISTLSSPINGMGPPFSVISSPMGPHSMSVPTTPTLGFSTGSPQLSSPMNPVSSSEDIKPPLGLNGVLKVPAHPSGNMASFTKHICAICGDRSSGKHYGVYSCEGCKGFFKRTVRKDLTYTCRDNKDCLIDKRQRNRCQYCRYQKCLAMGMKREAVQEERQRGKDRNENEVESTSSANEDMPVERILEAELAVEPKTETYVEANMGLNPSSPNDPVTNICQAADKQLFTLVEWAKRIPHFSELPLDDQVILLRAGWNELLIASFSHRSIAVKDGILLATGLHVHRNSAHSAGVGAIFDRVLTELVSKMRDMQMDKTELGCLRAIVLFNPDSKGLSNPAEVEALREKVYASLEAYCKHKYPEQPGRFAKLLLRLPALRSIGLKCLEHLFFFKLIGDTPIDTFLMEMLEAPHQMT
# Assay: Agonist activity at human RXR binding domain and activation domain expressed in human HCT116 cells assessed as rexinoid activity incubated for 24 hrs by luciferase reporter gene based mammalian two-hybrid assay
# Type: cell-based
# Conditions: not given; call rule not given here
row,SMILES,EC50 [nM]
1,CCN(c1ccc(C(=O)O)cc1)c1cc2c(cc1C)C(C)(C)CCC2(C)C,7.9
2,CCN(c1ccc2c(c1)C(C)(C)CCC2(C)C)c1ccc(C(=O)O)cn1,13.8

# Now from value to molecule:
row,EC50 [nM],SMILES
1,33.8,CCN(c1ccc(C(=O)O)c(F)c1)c1cc2c(cc1C)C(C)(C)CCC2(C)C
2,364.3,CCN(c1ccc2c(c1)C(C)(C)CCC2(C)C)c1cnc(C(=O)O)cn1
3,18.2,CCN(c1ncc(C(=O)O)cn1)c1cc2c(cc1C)C(C)(C)CCC2(C)C

# Target: T2, Retinoic acid receptor RXR-alpha (Homo sapiens) (UniProt P19793)
# T2 sequence (whole entry): T1 sequence (P19793 whole entry)
# Assay: Agonist activity at human RXRalpha expressed in human HCT116 cells assessed as increase in RXRE-mediated transcription at 25 nM incubated for 24 hrs by RXRE luciferase reporter gene assay relative to bexarotene
# Type: cell-based
# Conditions: not given
# How it was run: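 HCT-116 cells (80,000/well) co-transfected for 24 h with 250 ng RXRE-luciferase reporter (DR1 element from the rat cellular retinol binding protein II gene), 25 ng pSG5-human RXRα and 20 ng renilla. Dosed 24 h at 25, 100 or 1000 nM final; ethanol or DMSO vehicle 0.1%. Dual-luciferase read-out. Three independent assays in triplicate; bexarotene = 100%.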
row,SMILES,Activity [%]
1,CCN(c1ccc(C(=O)O)cc1)c1cc2c(cc1C)C(C)(C)CCC2(C)C,27 to 66
2,CCN(c1ccc2c(c1)C(C)(C)CCC2(C)C)c1ccc(C(=O)O)cn1,27 to 66

# Next, values leading:
row,Activity [%],SMILES
1,27 to 66,CCN(c1ccc(C(=O)O)c(F)c1)c1cc2c(cc1C)C(C)(C)CCC2(C)C
2,27 to 66,CCN(c1ncc(C(=O)O)cn1)c1cc2c(cc1C)C(C)(C)CCC2(C)C

# Species: Homo sapiens
# Assay: Selectivity index, ratio of agonist activity at human RARalpha expressed in HEK293 cells assessed as increase in RARE-mediated transcription relative to bexarotene to agonist activity at human RXRalpha expressed in human HCT116 cells assessed as increase in RXRE-mediated transcription relative to bexarotene
# Type: cell-based
# Conditions: not given
# How it was run: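 HEK293 cells (60,000/well) transfected for 24 h with 250 ng pTK-DR5(X2)-Luc, 25 ng human RARα and 20 ng renilla. Treated 24 h at 100 nM; activity expressed as a percentage of all-trans-retinoic acid. This RARE activity is divided by 100 nM RXRE activity, with the bexarotene ratio set to 1.0.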
row,SMILES,Ratio
1,CCN(c1ccc(C(=O)O)cc1)c1cc2c(cc1C)C(C)(C)CCC2(C)C,0.35 to 0.37
2,CCN(c1ccc2c(c1)C(C)(C)CCC2(C)C)c1ccc(C(=O)O)cn1,> 0.5
3,CCN(c1ccc(C(=O)O)c(F)c1)c1cc2c(cc1C)C(C)(C)CCC2(C)C,0.35 to 0.37
4,CCN(c1ccc2c(c1)C(C)(C)CCC2(C)C)c1cnc(C(=O)O)cn1,> 0.5
5,CCN(c1ncc(C(=O)O)cn1)c1cc2c(cc1C)C(C)(C)CCC2(C)C,0.35 to 0.37

# Target: T3, Retinoic acid receptor RXR-alpha/oxysterols receptor LXR-alpha (Homo sapiens, UniProt P19793+Q13133)
# T3 sequence (P19793 whole entry): T1 sequence (P19793 whole entry)
# T3 sequence (Q13133 whole entry): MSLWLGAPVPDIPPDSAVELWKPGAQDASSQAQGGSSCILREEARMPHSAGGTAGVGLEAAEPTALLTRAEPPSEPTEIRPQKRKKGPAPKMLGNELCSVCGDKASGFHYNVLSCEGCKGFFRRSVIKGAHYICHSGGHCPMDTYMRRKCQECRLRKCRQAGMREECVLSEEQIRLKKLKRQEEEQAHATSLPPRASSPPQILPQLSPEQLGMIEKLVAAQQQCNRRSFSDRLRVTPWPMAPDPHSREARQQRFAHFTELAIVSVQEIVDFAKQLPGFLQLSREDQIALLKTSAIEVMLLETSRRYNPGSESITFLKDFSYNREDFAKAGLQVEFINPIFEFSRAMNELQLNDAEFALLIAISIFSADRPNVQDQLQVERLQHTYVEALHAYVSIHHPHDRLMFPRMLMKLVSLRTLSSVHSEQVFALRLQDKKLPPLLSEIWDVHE
# Assay: Agonist activity at human RXRalpha/LXRalpha expressed in human HCT116 cells assessed as reduction in SREBP-mediated transcription activity at 100 nM incubated for 24 hrs by luciferase reporter gene assay relative to bexarotene
# Type: cell-based
# Design: scale not given: the % may be the effect or the level left
# Conditions: 0.1 µM
# How it was run: (§1)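 HCT116 cells co-transfected for 24 h with 100 ng pBP1c(6500)-Luc (about 6500 bp murine SREBP-1c promoter), 10 ng human LXRα and 20 ng renilla. Treated 24 h with compound at 100 nM, alone or with 100 nM TO901317. Luciferase output. Three independent assays in triplicate; bexarotene = 100%.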
row,SMILES,Activity
1,CCN(c1ccc(C(=O)O)cc1)c1cc2c(cc1C)C(C)(C)CCC2(C)C,54 to 79%
2,CCN(c1ccc2c(c1)C(C)(C)CCC2(C)C)c1ccc(C(=O)O)cn1,Active

# Continued, values first:
row,Activity,SMILES
1,54 to 79%,CCN(c1ccc(C(=O)O)c(F)c1)c1cc2c(cc1C)C(C)(C)CCC2(C)C
2,54 to 79%,CCN(c1ccc2c(c1)C(C)(C)CCC2(C)C)c1cnc(C(=O)O)cn1
3,Active,CCN(c1ncc(C(=O)O)cn1)c1cc2c(cc1C)C(C)(C)CCC2(C)C

# Target: T3, Retinoic acid receptor RXR-alpha/oxysterols receptor LXR-alpha
# Assay: Agonist activity at human RXRalpha/LXRalpha expressed in human HCT116 cells assessed as reduction in SREBP-mediated transcription activity at 100 nM incubated for 24 hrs by luciferase reporter gene assay in presence of 100 nM LXR agonist TO901317 relative to bexarotene
# Type: cell-based
# Design: scale not given: the % may be the effect or the level left
# Conditions: 0.1 µM
# How it was run: as §1
row,Activity [%],SMILES
1,13 to 17,CCN(c1ccc2c(c1)C(C)(C)CCC2(C)C)c1ccc(C(=O)O)cn1
2,33,CCN(c1ccc2c(c1)C(C)(C)CCC2(C)C)c1cnc(C(=O)O)cn1
3,13 to 17,CCN(c1ncc(C(=O)O)cn1)c1cc2c(cc1C)C(C)(C)CCC2(C)C

# Test system: HuT78
# Assay: Growth inhibition of human HUT78 cells at 200 nM incubated for 72 hrs by MTS assay relative to bexarotene
# Type: functional
# Conditions: HuT78, 72 h, read-out: GI
# How it was run: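 Hut78 cells in RPMI with 10% FBS at 37°C, 5% CO2. Plated 7,500 cells/well and immediately dosed at 200 nM for 72 h. MTS read at A490; percent inhibition with media control set to 0.0, compared with bexarotene set to 100%. Mean of three independent experiments.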
row,SMILES,inhibition of growth at 0.2 µM [%]
1,CCN(c1ccc(C(=O)O)cc1)c1cc2c(cc1C)C(C)(C)CCC2(C)C,35 to 51
2,CCN(c1ccc2c(c1)C(C)(C)CCC2(C)C)c1ccc(C(=O)O)cn1,> 85
3,CCN(c1ccc(C(=O)O)c(F)c1)c1cc2c(cc1C)C(C)(C)CCC2(C)C,55 to 80
4,CCN(c1ccc2c(c1)C(C)(C)CCC2(C)C)c1cnc(C(=O)O)cn1,35 to 51
5,CCN(c1ncc(C(=O)O)cn1)c1cc2c(cc1C)C(C)(C)CCC2(C)C,55 to 80
